From ChEMBL document CHEMBL1142561, “Prenylflavonoids and phloroglucinol derivatives from hops (Humulus lupulus)” (J Nat Prod, 2005)

Key:
RAW264.7 [1] = test: Inhibition of LPS/IFN-gamma-induced NO production in mouse RAW264.7 cells after 16 hrs; format: functional, cell-based; conditions: RAW264.7, 16 h
In short: (§1)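 RAW 264.7 macrophages in RPMI 1640 with 10% FBS, 2 mM L-glutamine, penicillin/streptomycin, seeded at 5 × 10⁵ cells/mL. After 1 h, stimulated with LPS (100 ng/mL) plus IFN-γ (100 units/mL) and samples in DMSO (0.2% final) for 16 h at 37 °C. Supernatant nitrite measured by Griess assay at 570 nm against NaNO₂ standards. Inhibition rate taken relative to LPS/IFN-only wells.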

[2] = Cytotoxicity against mouse RAW264.7 cells assessed as cell viability at <10 uM after 16 hrs by MTT assay; format: cell-based; conditions: read-out: Activity
In short: (§2)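 RAW 264.7 cells grown in RPMI 1640 with 10% FBS, 2 mM L-glutamine, penicillin/streptomycin. Seeded at 5 × 10⁵ cells/mL in 96-well plates and co-treated with LPS (100 ng/mL), IFN-γ (100 units/mL) and samples in DMSO (0.2% final) for 16 h at 37 °C. MTT (200 μg/mL) added for a further 4 h. Formazan dissolved in DMSO, A540 read, compared with nontreated cells.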

RAW264.7 [3] = test: Cytotoxicity against mouse RAW264.7 cells assessed as cell viability at 20 uM after 16 hrs by MTT assay; format: cell-based; conditions: raw264.7, 16 h; in short: as §2
[4] = Cytotoxicity against mouse RAW264.7 cells assessed as cell viability at 200 uM after 16 hrs by MTT assay; format: cell-based; conditions: read-out: Activity; in short: as §2
RAW264.7 [5] = test: Inhibition of LPS/IFN-gamma-induced NO production in mouse RAW264.7 cells at non cytotoxic concentration after 16 hrs; format: functional; in short: as §1
RAW264.7 [6] = test: Cytotoxicity against mouse RAW264.7 cells after 16 hrs by MTT assay; format: cell-based; conditions: raw264.7, 16 h; in short: as §2
[7] = Cytotoxicity against mouse RAW264.7 cells assessed as cell viability at 2 uM after 16 hrs by MTT assay; format: cell-based; conditions: read-out: Activity; in short: as §2

Row | Structure (SMILES) | IC50 (RAW264.7 [1]) | viability at 16 h [2] | Activity (RAW264.7 [3]) | viability at 16 h, 200 µM [4] | inhibition (INH) (RAW264.7 [5]) | Activity (RAW264.7 [6]) | viability at 16 h, 2 µM [7]
1 | COc1cc(O)c(CC(O)C(C)(C)OC)c(O)c1C(=O)/C=C/c1ccc(O)cc1 (racemic) | 6.5 µM | > 95% | – | – | – | – | –
2 | COc1cc(O)c(CC=C(C)C)c(O)c1C(=O)CCc1ccc(O)cc1 [DIHYDROXANTHOHUMOL] | 23 µM | > 95% | Non-toxic | – | – | – | –
3 | CC(C)=CCC1(CC=C(C)C)C(=O)C(O)=C(O)C1=O [HULUPINIC ACID] | > 100 µM | – | – | > 95% | – | – | –
4 | CC(C)=CCC1=C2OC(C)(C)C=CC2(CC=C(C)C)C(=O)C(C(=O)CC(C)C)=C1O (centres undefined) [LUPULONE A] | 20 µM | – | – | – | <40% | Toxic | –
5 | CC(C)=CCC1=C2OC(C)(C)C=CC2(CC=C(C)C)C(=O)C(C(=O)C(C)C)=C1O (centres undefined) [LUPULONE B] | 14 µM | – | – | – | <40% | Toxic | –
6 | CC(C)=CCC1(CC=C(C)C)C(=O)C2=C(OC(C(C)(C)O)C2)C(C(=O)CC(C)C)=C1O (centres undefined) [LUPULONE C] | 63 µM | – | – | – | <40% | Toxic | –
7 | CC(C)=CCC1=C2OC(C(C)(C)O)CC2(CC=C(C)C)C(=O)C(C(=O)CC(C)C)=C1O (centres undefined) [LUPULONE D] | 11 µM | – | – | – | <40% | Toxic | < 95%
8 | CC(C)=CCC1=C2OC(C(C)(C)O)CC2(CC=C(C)C)C(=O)C(C(=O)C(C)C)=C1O (centres undefined) [LUPULONE E] | 15 µM | – | – | – | <40% | Toxic | < 95%
9 | CC(C)C(=O)c1c(O)ccc2c1OC(C(C)(C)O)C2 (centres undefined) [LUPULONE F] | > 100 µM | – | – | – | – | – | –
10 | CC(C)=CCC1=C(O)C(C(=O)CC(C)C)=C(O)C(CC=C(C)C)(CC=C(C)C)C1=O [LUPULONE] | 17 µM | – | – | – | <40% | Toxic | –
11 | COc1cc2c(c(O)c1C(=O)/C=C/c1ccc(O)cc1)CC(O)C(C)(C)O2 (centres undefined) [XANTHOHUMOL B] | 5.6 µM | > 95% | – | – | – | – | –
12 | C=C(C)C(O)Cc1c(O)cc(OC)c(C(=O)/C=C/c2ccc(O)cc2)c1O (centres undefined) [XANTHOHUMOL D] | 9.4 µM | > 95% | – | – | – | – | –
13 | COc1cc(O)c(CC=C(C)C)c(O)c1C(=O)/C=C/c1ccc(O)cc1 [XANTHOHUMOL] | 8.3 µM | > 95% | – | – | – | – | –
